Our source for the inhibition values is ChEMBL document CHEMBL1136736, “In vitro and in vivo antitumor properties of tetrakis((trishydroxy- methyl)phosphine)gold(I) chloride” (J Med Chem, 2003).

A word on the inhibition: it is the change of the read-out against control, counted positive when it falls. Low readings indicate a response near the control, high ones a response far below the control.

Type in all cases: functional, cell-based
Assay [1] relates to AGS. As to the kind of experiment: Growth inhibition of AGS cell line at 0.54 nM derived from human gastric carcinoma. As to conditions: Stomach. The gist of the method: (§1)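 Tumor cells were exposed to the compound added as a methanol solution and cultured in a 5% CO2 incubator for 7 days (4 days for some table entries). Cells were counted, and percent growth inhibition = (mean control count − mean treated count)/mean control count × 100.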

The subject of assay [2] is HCT-15. Nature of the assay: Growth inhibition of HCT-15 cell line at 2.74 nM derived from human colon carcinoma. In outline: as §1
Assay [3] relates to HCT-15. As to the kind of experiment: Growth inhibition of HCT-15 cell line at 0.54 nM derived from human colon carcinoma. In outline: as §1
The subject of assay [4] is AGS. As to the kind of experiment: Growth inhibition of AGS cell line at 2.74 nM derived from human gastric carcinoma. The following applies: Stomach. In outline:
as §1

Another assay has as its system PC-3. As to the kind of experiment: Growth inhibition of PC-3 cell line at 13.72 nM derived from prostate cancer. The following applies: Homo sapiens. The gist of the method: as §1
The subject of assay [5] is LNCaP. As to the kind of experiment: Growth inhibition of LNCaP cell line at 0.54 nM derived from prostate cancer. As to conditions: Homo sapiens. In outline: as §1
The test system of assay [6] is LNCaP. As to the kind of experiment: Growth inhibition of LNCaP cell line at 2.74 nM derived from prostate cancer. The following applies: Homo sapiens. The gist of the method:
as §1

The subject of assay [7] is AGS. As to the kind of experiment: Growth inhibition of AGS cell line at 13.72 nM derived from human gastric carcinoma. As to conditions: Stomach. The gist of the method:
as §1

Assay [8] concerns HCT-15. As to the kind of experiment: Growth inhibition of HCT-15 cell line at 13.72 nM derived from human colon carcinoma. The gist of the method: as §1
Assay [9] deals with LNCaP. As to the kind of experiment: Growth inhibition of LNCaP cell line at 13.72 nM derived from prostate cancer. The following applies: Homo sapiens. The gist of the method:
as §1

In the case of “TETRAKIS((TRISHYDROXYMETHYL) PHOSPHINE)GOLD(I) CHLORIDE”, the inhibition came out at 10.2% in the assay with AGS [1]; 58.3% in the assay on HCT-15 [2]; 22.5% in the assay on HCT-15 [3]; 17.4% with AGS [4]; 27% in the assay with PC-3; 47.4% in the assay on LNCaP [5]. Also, the inhibition in the assay with LNCaP [6] amounted to 59.2%; in the assay with AGS [7], 59.5%; in the assay with HCT-15 [8] it was 87.5%; in the assay with LNCaP [9], 83.9%.
